In PMC2881163 (The journal of physical chemistry. B, 2010):

Columns and labels:
[1] = Surface tension, Du Nouy ring tensiometer; format: physicochemical; conditions: aqueous solution, 25 °C; for surface tension: at 10 mM, triplicate solutions
Method in brief: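 Test compound solutions were equilibrated to 25 °C. The ring was immersed 5 mm below the surface, then retracted automatically at 5 mm/min. Between measurements the ring was rinsed with water and ethanol and flamed. Solutions were prepared in triplicate.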

mice = conditions: cited from earlier work
[2] = Dynamic light scattering of aqueous solutions; format: physicochemical; conditions: 25 °C; for z-average diameter of micelles: DLS cumulant analysis, water, concentrations above the CMC, mean ± SD
Method in brief: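 He-Ne laser (632.8 nm) with backscatter detection at 173°, 25 °C, using water viscosity 0.8937 cP and refractive index 1.333. Samples diluted from stock in Milli-Q water and filtered (0.02 μm). Solvent scattering was subtracted and plotted against concentration, with the inflection taken as the CMC. Triton X-100 served as positive control and a non-amphiphilic peptide as negative control. Triplicate samples were each read three times. Z-average came from a single-exponential cumulant fit and size distribution from a multi-exponential fit.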

[3] = cited from earlier work
[4] = low, clinically relevant concentrations; cited from earlier work
[5] = Stability of CMS in solution; format: physicochemical; conditions: 0.9% saline, 25 °C, over 120 hr

For Colistin, which “interfacial tension after the CMC” value [1] is on record?
The value was “approximately 40 dynes/cm”.

What about the surface tension [1] of the same substance?
Its surface tension is 35–40 mN/m.

And the LD50 (mice)?
Its LD50 is 217.7 mg/kg.

What about the “z-average diameter of micelles” value [2] of the same substance?
The value was 2.07 ± 0.3 nm.

With Triton X-100 as the substance, how does the “z-average diameter of micelles” value [2] read?
The value was 8.17 ± 0.59 nm.

Which results are given for colistin methanesulfonate [CMS]?
surface tension [1]: 35–40 mN/m; LD50 (mice): 5.43 mg/kg; z-average diameter of micelles [2]: ~1.98 ± 0.36 nm; conversion of CMS to colistin in buffer solutions in vitro ([3]; <100 μg/mL at 37 °C): rapid; stability of concentrated CMS solutions with respect to formation of colistin ([3]; >70 mg/mL, relevant to commercial pharmaceutical formulations): stable for extended periods; conversion of CMS to colistin in plasma and urine in vivo [4]: rapid; conversion of CMS to colistin, initial concentration 0.052 mM ([5]; n = 3, HPLC of colistin formed): Rapid conversion; conversion of CMS to colistin, initial concentration 0.52 mM ([5]; n = 3, HPLC of colistin formed): Less rapid conversion; degradation of CMS, initial concentration 5.2 mM ([5]; n = 3, well above the CMC): negligible; degradation of CMS, initial concentration 52 mM ([5]; n = 3, well above the CMC): negligible

Which “light scattering above that of water” value ([2]; DLS, up to 20 mM, no reliable size data could be obtained) does the source give for “polymyxin B nonapeptide hydrochloride [PMBN]” here?
The value was “negligible”.
